A short description of assay [1]: SK-BR-3 cell growth inhibitors, pilot screen, 24 h, human (AID 572;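 active means viability at or below 10% of carrier control in both of two separate runs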;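 further: compound exposure lasted between 18 and 24 h rather than exactly 24 h; 100% = carrier-treated control wells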). The following applies: SK-BR-3 viability, CellTiter-Glo luminescence, at 10 µM, stronger effect = lower value.
The nature of assay [2]: HUVEC growth inhibition – cell-based, human, primary screen (AID 575;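 active means viability at or below 30% in both replicate assays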;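 further: 100% = median of untreated cell wells with 0.1% DMSO on each plate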). Conditions: HUVEC proliferation, CellTiter-Glo luminescence, 72 h; at 10 µM; stronger effect = lower value. The method in brief:
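System: primary human umbilical vein endothelial cells; Quantity: 1250 endothelial cells in each well; Buffer or medium: supplemented EBM, 2% fetal bovine serum; Doses: one dose, 10 µM final, 0.1% DMSO; Incubation: 72 h compound incubation; Technique: ATP-based CellTiter-Glo luminescent read; Evaluation: percent of median DMSO-control luminescence; Controls: vehicle and MePR control wells.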
In general terms: Cellular ATP, detected with luciferase, serves as a proxy for viable cell number.

Assay [3] is described as follows: growth inhibitors of H69AR lung tumor, primary screen, human, duplicate replicates (AID 580;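 active means viability at or under a set limit in both replicates, limit being median viability minus 3 SD, cut at about 48% in these data, passing the limit was not always enough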;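 further: 100% = mean luminescence of untreated wells and 0% = no signal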). Conditions: H69AR lung tumor cells viability, ATP luminescence, 72 h; at 10 µM; stronger effect = lower value.
A short description of assay [4]: reversal of MRP1-mediated doxorubicin resistance, pilot screen, H69AR cells, doxorubicin co-treatment (AID 601;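 active means viability loss from added drug above about 55%, and viability with drug at most 40%, in both replicates, limit read from the data, passing the limit was not always enough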). Conditions: CellTiter-Glo, 72 h, at 10 µM; for differential viability (reversal): stronger effect = higher value.
A short description of assay [5]: 384-well plate pilot, post-Golgi transport modulator project, inhibition of yeast transport mutant growth (AID 636; in the data active means inhibition above about 31%). Conditions: absorbance 615 nm, about 18 h, stronger effect = higher value.
The nature of assay [6]: growth suppression of yeast trafficking mutant, preliminary HTS, modulators of trafficking downstream of Golgi apparatus project, 1536-format plate, OD 615 nm (AID 637). Conditions: yeast transport mutant growth, absorbance 615 nm, 18 h; stronger effect = higher value.
Setting [7] is: H69AR cells + 2 uM doxorubicin, measured here: viability with 2 uM doxorubicin, stronger effect = lower value.
Setting [8] is: H69AR cells, compound alone cytotoxicity.

This is an account of results in PubChem BioAssay.

Structures are written as SMILES. Calls of active or inactive are those of the source. Unless noted, no stated cut-off is given here; in the data, active means inhibition above about 30%; inactive means the rest.

Broadly, the viability is a read-out of living cells in per cent, often relative to untreated cells. What is called inhibition is the change of the read-out against control, counted positive when it falls. As to `Cc1ccc(-c2nnc(N3CCN(C(=O)CN4C(=O)c5ccccc5C4=O)CC3)c3ccccc23)cc1`, the viability was 84% (inactive) in assay [1]; 73% (inactive) in assay [2]; 94% (inactive) in assay [3]; 94.3% in assay [4] (setting [7]); 94% in assay [4] (setting [8]). In assay [4] (H69AR cells + 2 uM doxorubicin), the differential viability (reversal) was -0.335% (inactive). For the same compound, the inhibition was -1.23% (inactive) in assay [5] and -4.03% (inactive) in assay [6].

As for `CCCCOc1ccc(C2C3CN(C(=O)OCC)CC=C3C(C#N)=C(N)C2(C#N)C#N)cc1OC` (centres undefined), the viability in assay [1] is 62% (inactive); in assay [2] it was 51.2% (inactive); in assay [3], 60.5% (inactive); in assay [4] (setting [7]), 55.4%; in assay [4] (setting [8]), 60.5%. The differential viability (reversal) in assay [4] (H69AR cells + 2 uM doxorubicin) is 5.07% (inactive). The inhibition in assay [5] is -5.27% (inactive); in assay [6], 2.13% (inactive).

Consider `Cc1cc(C)nc(SC2=CS(=O)(=O)c3ccccc32)n1`, for which the viability in assay [1] was 102% (inactive); in assay [2], 73.5% (inactive); in assay [3], 14.8% (active); in assay [4] (setting [7]) it was 22.3%; in assay [4] (setting [8]) it was 14.8%. Moreover, the differential viability (reversal) in assay [4] (H69AR cells + 2 uM doxorubicin) is -7.5% (inactive). Also, the inhibition is -1.2% (inactive) in assay [5] and -1.27% (inactive) in assay [6].

As for `C=CCn1c(SCC(=O)Nc2ccc3c(c2)OCO3)nc2ccccc2c1=O`, the viability in assay [1] was 73% (inactive); in assay [2], 83.9% (inactive); in assay [3], 84.2% (inactive); in assay [4] (setting [7]) it was 82.1%; in assay [4] (setting [8]) it was 84.2%. The differential viability (reversal) in assay [4] (H69AR cells + 2 uM doxorubicin) was 2.04% (inactive). Besides, the results for the inhibition in assay [5] and in assay [6] were -3.84% (inactive) and -1.27% (inactive), respectively.

For the compound `CC(=O)c1ccc(-n2nnnc2SCC(=O)N2CCc3ccccc3C2)cc1`, the viability in assay [1] is 94% (inactive); in assay [2] it was 106% (inactive); in assay [3] it was 88.9% (inactive); in assay [4] (setting [7]), 101%; in assay [4] (setting [8]) it was 88.9%. In assay [4] (H69AR cells + 2 uM doxorubicin), the differential viability (reversal) was -12.1% (inactive). In addition, the inhibition in assay [5] is -6.3% (inactive); in assay [6], -14.7% (inactive).

Regarding `C=CCSc1nnc(NC(=O)c2ccc(S(=O)(=O)NCC3CCCO3)cc2)s1` (centres undefined), the viability was 97% (inactive) in assay [1]; 84.3% (inactive) in assay [2]; 90.4% (inactive) in assay [3]; 93.2% in assay [4] (setting [7]); 90.4% in assay [4] (setting [8]). Also, the differential viability (reversal) in assay [4] (H69AR cells + 2 uM doxorubicin) was -2.83% (inactive). For the same compound, the inhibition was -3.84% (inactive) in assay [5] and -3.71% (inactive) in assay [6].

`Cc1ccc2nc(-c3ccc(S(=O)(=O)N4CCOCC4)cc3)cn2c1`: the viability in assay [1] was 138% (inactive); in assay [2], 108% (inactive); in assay [3] it was 105% (inactive); in assay [4] (setting [7]) it was 98.5%; in assay [4] (setting [8]), 105%. Also, the differential viability (reversal) in assay [4] (H69AR cells + 2 uM doxorubicin) is 6.21% (inactive). The values for the inhibition in assay [5] and in assay [6] were -1.17% (inactive) and -1.48% (inactive), respectively.

`COc1ccc(OC)c(NC(=O)CS(=O)(=O)c2ccccc2)c1`: the viability in assay [1] is 124% (inactive); in assay [2], 94.7% (inactive); in assay [3] it was 86.3% (inactive); in assay [4] (setting [7]) it was 93.7%; in assay [4] (setting [8]), 86.3%. Also, the differential viability (reversal) in assay [4] (H69AR cells + 2 uM doxorubicin) is -7.39% (inactive). Also, the inhibition was -6.3% (inactive) in assay [5] and 0.91% (inactive) in assay [6].

Regarding `CCN(CC)S(=O)(=O)c1ccc(NC(=O)Cn2cnc3ccccc3c2=O)cc1`, the viability is 87% (inactive) in assay [1]; 85.9% (inactive) in assay [2]; 93.8% (inactive) in assay [3]; 85.8% in assay [4] (setting [7]); 93.8% in assay [4] (setting [8]). In assay [4] (H69AR cells + 2 uM doxorubicin), the differential viability (reversal) is 8.02% (inactive). Besides, the inhibition was 0.96% (inactive) in assay [5] and -1.29% (inactive) in assay [6].

With `CC(C)NCC(O)COc1ccc(CC(N)=O)cc1` (centres undefined), the viability in assay [1] was 88% (inactive); in assay [2], 87.5% (inactive); in assay [3] it was 88.1% (inactive); in assay [4] (setting [7]), 88.7%; in assay [4] (setting [8]), 88.1%. The differential viability (reversal) in assay [4] (H69AR cells + 2 uM doxorubicin) was -0.64% (inactive). Moreover, the inhibition is 1.95% (inactive) in assay [5] and -2.67% (inactive) in assay [6].

As to `COc1ccc(Cn2nnnc2CN2CCOCC2)cc1`, the viability in assay [1] is 100% (inactive); in assay [2], 97.4% (inactive); in assay [3], 96.7% (inactive); in assay [4] (setting [7]), 102%; in assay [4] (setting [8]), 96.7%. Moreover, the differential viability (reversal) in assay [4] (H69AR cells + 2 uM doxorubicin) was -5.83% (inactive). Further, the inhibition is -6.85% (inactive) in assay [5] and -0.81% (inactive) in assay [6].

As for `CC1C/C=C/C=C/C=C/C=C/C(O[C@@H]2O[C@H](C)[C@@H](O)[C@H](N)[C@@H]2O)CC2OC(O)(CC(O)CC3OC3/C=C/C(=O)O1)CC(O)C2C(=O)O` (some centres undefined), the viability is 121% (inactive) in assay [1]; 99.7% (inactive) in assay [2]; 92.3% (inactive) in assay [3]; 84.1% in assay [4] (setting [7]); 92.3% in assay [4] (setting [8]). Also, in assay [4] (H69AR cells + 2 uM doxorubicin), the differential viability (reversal) is 8.26% (inactive). Also, the inhibition in assay [5] was 2.6% (inactive); in assay [6], -2.67% (inactive).

In the case of `O=S(=O)(c1cccc2c(S(=O)(=O)N3CCCC3)cccc12)N1CCCC1`, the viability in assay [1] was 72% (inactive); in assay [2] it was 107% (inactive); in assay [3] it was 93.5% (inactive); in assay [4] (setting [7]) it was 88.2%; in assay [4] (setting [8]), 93.5%. The differential viability (reversal) in assay [4] (H69AR cells + 2 uM doxorubicin) was 5.26% (inactive). Also, the inhibition was -9.18% (inactive) in assay [5] and -0.55% (inactive) in assay [6].

Regarding `S=c1[nH]nc(Cc2ccccc2)n1Cc1ccco1`, the viability was 78% (inactive) in assay [1]; 108% (inactive) in assay [2]; 96.3% (inactive) in assay [3]; 99.1% in assay [4] (setting [7]); 96.3% in assay [4] (setting [8]). Further, in assay [4] (H69AR cells + 2 uM doxorubicin), the differential viability (reversal) is -2.76% (inactive). Also, the values for the inhibition in assay [5] and in assay [6] were -1.64% (inactive) and -6.94% (inactive), respectively.

As to `O=C(CCn1cccc1)N1CCc2ccccc21`, the viability in assay [1] was 104% (inactive); in assay [2], 83% (inactive); in assay [3], 101% (inactive); in assay [4] (setting [7]) it was 87.6%; in assay [4] (setting [8]), 101%. The differential viability (reversal) in assay [4] (H69AR cells + 2 uM doxorubicin) is 13.3% (inactive). The inhibition in assay [5] is -2.08% (inactive); in assay [6], 2.13% (inactive).

With `COc1cc(C(=O)Nc2cc(C)ccn2)cc(OC)c1OC`, the viability is 90% (inactive) in assay [1]; 89.5% (inactive) in assay [2]; 97.5% (inactive) in assay [3]; 79.9% in assay [4] (setting [7]); 97.5% in assay [4] (setting [8]). Further, the differential viability (reversal) in assay [4] (H69AR cells + 2 uM doxorubicin) is 17.6% (inactive). The inhibition in assay [5] is 0.55% (inactive); in assay [6], -6.13% (inactive).

As for `COc1ccc(Cl)cc1NC(=O)CCN1CCN(c2ccccc2C)CC1`, the viability in assay [1] was 70% (inactive); in assay [2], 110% (inactive); in assay [3], 97.1% (inactive); in assay [4] (setting [7]) it was 91.6%; in assay [4] (setting [8]), 97.1%. The differential viability (reversal) in assay [4] (H69AR cells + 2 uM doxorubicin) is 5.5% (inactive). Moreover, the inhibition in assay [5] is -8.11% (inactive); in assay [6] it was -0.36% (inactive).

In the case of `Cc1cc(C)cc(N2C(=O)C3C4C=CC(C4)C3C2=O)c1` (centres undefined), the viability is 100% (inactive) in assay [1]; 109% (inactive) in assay [2]; 93% (inactive) in assay [3]; 85% in assay [4] (setting [7]); 93% in assay [4] (setting [8]). Further, the differential viability (reversal) in assay [4] (H69AR cells + 2 uM doxorubicin) is 7.94% (inactive). Moreover, the inhibition is -3.15% (inactive) in assay [5] and 2.36% (inactive) in assay [6].
